# Measurements: ChEMBL document CHEMBL4699631, “Antimalarial and anti-inflammatory activities of new chloroquine and primaquine hybrids: Targeting the blockade of malaria parasite transmission” (Bioorg Med Chem, 2020)
# Experiments:
# [1] = Cytotoxicity against monkey BGM cells assessed as reduction in cell viability incubated for 24 hrs by neutral red dye based assay; conditions: chlorocebus aethiops, read-out: MDL50
# How it was run: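 BGM monkey kidney cells grown in RPMI 1640 with 10% heat-inactivated fetal serum and gentamicin, 5% CO2, 37 °C. Cells allowed to adhere for 24 h, then exposed to compounds at 1000–1 μg/mL for 24 h. Neutral red uptake for 3 h, formaldehyde/CaCl2 fix, alcohol-acetic acid elution, absorbance at 540 nm. Viability taken as percent of untreated cells after background subtraction. MLD50 derived from this.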
# [2] = Selectivity index, ratio of MDL50 for monkey BGM cells to IC50 for Plasmodium falciparum CQR (W2 clone) infected in human Erythrocyte; format: toxicity
# How it was run: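 SI calculated as MLD50 in BGM cells (neutral red, 24 h) divided by IC50 against P. falciparum W2 (SYBR, 48 h).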
# [3] = test system: Plasmodium gallinaceum; assay: Antimalarial activity against Plasmodium gallinaceum vectored in Aedes fluviatilis infected in chicken assessed as reduction in oocyst number at 15 mg/kg, po measured after 4 hrs by Giemsa staining based microscopic analysis relative to control; format: functional; set-up: scale not given: the % may be the effect or the level left
# How it was run: (§1)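 One-day-old chickens infected intramuscularly with P. gallinaceum-infected erythrocytes; parasitemia and gametocytemia followed by daily Giemsa-stained smears. Chickens with rising parasitemia below 10% fed to starved (12 h) female Ae. fluviatilis (kept 28 °C, 80% humidity) at 0 h (control) and 4 h after dosing (test compound 25–50 mg/kg; PQ 15 mg/kg). Oocyst counts and mosquito infection rates compared with nontreated groups.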
# [4] = test system: Plasmodium gallinaceum; assay: Antimalarial activity against Plasmodium gallinaceum vectored in Aedes fluviatilis infected in chicken assessed as reduction in gametocyte stage at 15 mg/kg, po measured immediately by Giemsa staining based microscopic analysis relative to control; format: functional; set-up: scale not given: the % may be the effect or the level left; conditions: time 0 hrs; how it was run: as §1
# [5] = test system: Plasmodium gallinaceum; assay: Antimalarial activity against Plasmodium gallinaceum vectored in Aedes fluviatilis infected in chicken assessed as reduction in oocyst number at 15 mg/kg, po measured immediately by Giemsa staining based microscopic analysis; format: functional; conditions: time 0 hrs; how it was run: as §1
# [6] = test system: Plasmodium gallinaceum; assay: Antimalarial activity against Plasmodium gallinaceum vectored in Aedes fluviatilis infected in chicken assessed as reduction in mosquito infection at 15 mg/kg, po measured after 4 hrs by Giemsa staining based microscopic analysis relative to control; format: functional; how it was run: as §1
# [7] = test system: Plasmodium falciparum; assay: Antimalarial activity against Plasmodium falciparum CQR (W2 clone) infected in human erythrocyte assessed as reduction in parasite growth incubated for 48 hrs by SYBR assay; format: functional, organism-based
# How it was run: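 W2 parasites cultured in A+ human erythrocytes in RPMI 1640 with ALBUMAX II, candle jar, 37 °C. Rings synchronized with sorbitol, then exposed to serial dilutions at 0.5% parasitemia and 2% hematocrit for 48 h at 37 °C. Lysis buffer with SYBR Safe, 30 min in the dark, fluorescence read at ex 485 nm. IC50 from sigmoid curve fit against drug-free control.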
# [8] = test system: Plasmodium gallinaceum; assay: Antimalarial activity against Plasmodium gallinaceum vectored in Aedes fluviatilis infected in chicken assessed as reduction in parasite growth at 15 mg/kg, po measured immediately by Giemsa staining based microscopic analysis relative to control; format: functional; set-up: scale not given: the % may be the effect or the level left; conditions: time 0 hrs; how it was run: as §1
# [9] = test system: Plasmodium gallinaceum; assay: Antimalarial activity against Plasmodium gallinaceum vectored in Aedes fluviatilis infected in chicken assessed as reduction in mosquito infection at 15 mg/kg, po measured immediately by Giemsa staining based microscopic analysis relative to control; format: functional; set-up: scale not given: the % may be the effect or the level left; conditions: time 0 hrs; how it was run: as §1
# [10] = Cytotoxicty against mouse J774.A1 cells assessed as cell viability at 12.5 uM incubated for 24 hrs by resazurin dye based assay (reference value: 100 %); conditions: read-out: Activity
# How it was run: (§2)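 J774A.1 macrophages grown in DMEM with 10% FBS and 0.1% gentamycin, seeded at 1×10^5 cells/well. Exposed to compounds at 0, 12.5, 25, 50 or 100 μM for 24 h. Resazurin (10 μg/ml) added for 3 h, then fluorescence read. Run in triplicate. Viability given as percent of 0.2% DMSO-treated cells.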
# [11] = test system: Plasmodium gallinaceum; assay: Antimalarial activity against Plasmodium gallinaceum vectored in Aedes fluviatilis infected in chicken assessed as reduction in oocyst number at 25 mg/kg, po measured immediately by Giemsa staining based microscopic analysis; format: functional; conditions: time 0 hrs; how it was run: as §1
# [12] = test system: Plasmodium gallinaceum; assay: Antimalarial activity against Plasmodium gallinaceum vectored in Aedes fluviatilis infected in chicken assessed as reduction in mosquito infection at 50 mg/kg, po measured after 4 hrs by Giemsa staining based microscopic analysis relative to control; format: functional; how it was run: as §1
# [13] = test system: Plasmodium gallinaceum; assay: Antimalarial activity against Plasmodium gallinaceum vectored in Aedes fluviatilis infected in chicken assessed as reduction in mosquito infection at 50 mg/kg, po measured immediately by Giemsa staining based microscopic analysis relative to control; format: functional; set-up: scale not given: the % may be the effect or the level left; conditions: time 0 hrs; how it was run: as §1
# [14] = test system: Plasmodium gallinaceum; assay: Antimalarial activity against Plasmodium gallinaceum vectored in Aedes fluviatilis infected in chicken assessed as reduction in mosquito infection at 25 mg/kg, po measured immediately by Giemsa staining based microscopic analysis relative to control; format: functional; set-up: scale not given: the % may be the effect or the level left; conditions: time 0 hrs; how it was run: as §1
# [15] = Cytotoxicty against mouse J774.A1 cells assessed as cell viability at 100 uM incubated for 24 hrs by resazurin dye based assay (reference value: 100 %); conditions: read-out: Activity; how it was run: as §2
# [16] = Cytotoxicty against mouse J774.A1 cells assessed as cell viability at 25 uM incubated for 24 hrs by resazurin dye based assay (reference value: 100 %); conditions: read-out: Activity; how it was run: as §2
# [17] = test system: Plasmodium gallinaceum; assay: Antimalarial activity against Plasmodium gallinaceum vectored in Aedes fluviatilis infected in chicken assessed as reduction in gametocyte stage at 50 mg/kg, po measured immediately by Giemsa staining based microscopic analysis relative to control; format: functional; set-up: scale not given: the % may be the effect or the level left; conditions: time 0 hrs; how it was run: as §1
# [18] = test system: Plasmodium gallinaceum; assay: Antimalarial activity against Plasmodium gallinaceum vectored in Aedes fluviatilis infected in chicken assessed as reduction in parasite growth at 50 mg/kg, po measured immediately by Giemsa staining based microscopic analysis relative to control; format: functional; set-up: scale not given: the % may be the effect or the level left; conditions: time 0 hrs; how it was run: as §1
# [19] = test system: Plasmodium gallinaceum; assay: Antimalarial activity against Plasmodium gallinaceum vectored in Aedes fluviatilis infected in chicken assessed as reduction in oocyst number at 50 mg/kg, po measured immediately by Giemsa staining based microscopic analysis; format: functional; conditions: time 0 hrs; how it was run: as §1
# [20] = test system: Plasmodium gallinaceum; assay: Antimalarial activity against Plasmodium gallinaceum vectored in Aedes fluviatilis infected in chicken assessed as reduction in oocyst number at 25 mg/kg, po measured after 4 hrs by Giemsa staining based microscopic analysis relative to control; format: functional; set-up: scale not given: the % may be the effect or the level left; how it was run: as §1
# [21] = test system: Plasmodium gallinaceum; assay: Antimalarial activity against Plasmodium gallinaceum vectored in Aedes fluviatilis infected in chicken assessed as reduction in oocyst number at 50 mg/kg, po measured after 4 hrs by Giemsa staining based microscopic analysis relative to control; format: functional; set-up: scale not given: the % may be the effect or the level left; how it was run: as §1
# [22] = test system: Plasmodium gallinaceum; assay: Antimalarial activity against Plasmodium gallinaceum vectored in Aedes fluviatilis infected in chicken assessed as reduction in gametocyte stage at 25 mg/kg, po measured immediately by Giemsa staining based microscopic analysis relative to control; format: functional; set-up: scale not given: the % may be the effect or the level left; conditions: time 0 hrs; how it was run: as §1
# [23] = test system: Plasmodium gallinaceum; assay: Antimalarial activity against Plasmodium gallinaceum vectored in Aedes fluviatilis infected in chicken assessed as reduction in parasite growth at 25 mg/kg, po measured immediately by Giemsa staining based microscopic analysis relative to control; format: functional; set-up: scale not given: the % may be the effect or the level left; conditions: time 0 hrs; how it was run: as §1
# [24] = test system: J774.A1; assay: Inhibition of LPS-induced TNFalpha production in mouse J774.A1 cells incubated for 24 hrs by ELISA; format: functional, cell-based; conditions: dose microM 0.5-25, time 24.0 hrs
# How it was run: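 J774A.1 cells seeded at 2×10^6 cells/well. Pretreated with vehicle, dexamethasone 1 μM, or compounds at 0.5–25 μM. Stimulated with LPS 100 ng/ml for 24 h. Supernatants stored at −20 °C, then TNFα measured by sandwich ELISA in pg/mL. Triplicate, mean ± SEM.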
# [25] = Cytotoxicty against mouse J774.A1 cells assessed as cell viability at 50 uM incubated for 24 hrs by resazurin dye based assay (reference value: 100 %); conditions: read-out: Activity; how it was run: as §2
# [26] = test system: Plasmodium gallinaceum; assay: Antimalarial activity against Plasmodium gallinaceum vectored in Aedes fluviatilis infected in chicken assessed as reduction in mosquito infection at 25 mg/kg, po measured after 4 hrs by Giemsa staining based microscopic analysis relative to control; format: functional; how it was run: as §1
# [27] = test system: J774.A1; assay: Inhibition of LPS-induced NO production in mouse J774.A1 cells incubated for 24 hrs by Griess reagent based assay; format: functional, cell-based; conditions: dose microM 0.5-25, time 24.0 hrs
# How it was run: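 Compounds made as 10 mM DMSO stocks and diluted in medium. J774A.1 cells pre-incubated with compounds at 25 μM for screening, or 0.5–25 μM for dose-response, with dexamethasone 1 μM or 0.2% DMSO as controls. Stimulated with LPS 37.5 ng/ml plus IFNγ 25 U/ml for 24 h at 37 °C, 5% CO2. Supernatant nitrite measured by Griess at 540 nm. Triplicate, mean ± SEM.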
compound,measurement,setting,value
COc1cc(NC(C)CCCN)c2ncccc2c1 (stereo not given) [PRIMAQUINE],CC50 at 24 h,[1],483 µM
same,selectivity ratio,[2],255
same,Activity,[3],100%
same,Activity,[4],45%
same,Activity,[5],41
same,inhibition in vivo at 15 mg/kg,[6],100%
same,IC50,[7],1.9 µM
same,Activity,[8],7%
same,Activity,[9],85%
COc1cc(NC(C)CCCNC(=O)C(F)(F)c2cc(Cl)ccc2NC(C)=O)c2ncccc2c1 (stereo not given),CC50 at 24 h,[1],13.6 µM
same,"viability at 24 h, 12.5 µM",[10],100%
same,Activity,[11],56
same,inhibition in vivo at 50 mg/kg,[12],15%
same,selectivity ratio,[2],1.6
same,Activity,[13],95%
same,Activity,[14],89%
same,"viability at 24 h, 100 µM",[15],33.9%
same,"viability at 24 h, 25 µM",[16],96.8%
same,Activity,[17],42%
same,Activity,[18],10.3%
same,Activity,[19],166
same,Activity,[20],0%
same,Activity,[21],81.3%
same,Activity,[22],41%
same,Activity,[23],4.7%
same,IC50,[7],8.4 µM
same,inhibition,[24],Dose-dependent effect
same,"viability at 24 h, 50 µM",[25],56.2%
same,inhibition in vivo at 25 mg/kg,[26],5%
same,inhibition,[27],Dose-dependent effect
